Calls of active or inactive are those of the source. No cut-off for these calls is given here.
How the values were obtained:
[1] = target: Sphingosine 1-phosphate receptor 2 (Homo sapiens) (UniProt O95136); assay: Activity at S1P2 receptor
[2] = target: T1, Sphingosine 1-phosphate receptor 4 (Homo sapiens) (UniProt O95977); assay: Activity at S1P4 receptor
T1 sequence (whole entry): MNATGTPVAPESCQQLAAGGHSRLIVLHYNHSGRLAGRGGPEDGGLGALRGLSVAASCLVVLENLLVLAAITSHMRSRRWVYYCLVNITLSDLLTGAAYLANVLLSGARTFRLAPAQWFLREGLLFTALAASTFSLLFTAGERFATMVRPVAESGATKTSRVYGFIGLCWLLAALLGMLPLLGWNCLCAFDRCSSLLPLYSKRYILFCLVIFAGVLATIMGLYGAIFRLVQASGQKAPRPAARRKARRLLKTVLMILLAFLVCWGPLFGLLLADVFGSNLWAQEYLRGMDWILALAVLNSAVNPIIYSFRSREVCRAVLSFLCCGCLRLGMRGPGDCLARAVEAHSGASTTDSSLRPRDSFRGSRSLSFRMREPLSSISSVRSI

[3] = target: T2, Sphingosine kinase 2 (Mus musculus) (UniProt Q9JIA7); assay: Substrate activity at mouse Sphk2 expressed in HEK293T cells; details: HEK-293T
T2 sequence (whole entry): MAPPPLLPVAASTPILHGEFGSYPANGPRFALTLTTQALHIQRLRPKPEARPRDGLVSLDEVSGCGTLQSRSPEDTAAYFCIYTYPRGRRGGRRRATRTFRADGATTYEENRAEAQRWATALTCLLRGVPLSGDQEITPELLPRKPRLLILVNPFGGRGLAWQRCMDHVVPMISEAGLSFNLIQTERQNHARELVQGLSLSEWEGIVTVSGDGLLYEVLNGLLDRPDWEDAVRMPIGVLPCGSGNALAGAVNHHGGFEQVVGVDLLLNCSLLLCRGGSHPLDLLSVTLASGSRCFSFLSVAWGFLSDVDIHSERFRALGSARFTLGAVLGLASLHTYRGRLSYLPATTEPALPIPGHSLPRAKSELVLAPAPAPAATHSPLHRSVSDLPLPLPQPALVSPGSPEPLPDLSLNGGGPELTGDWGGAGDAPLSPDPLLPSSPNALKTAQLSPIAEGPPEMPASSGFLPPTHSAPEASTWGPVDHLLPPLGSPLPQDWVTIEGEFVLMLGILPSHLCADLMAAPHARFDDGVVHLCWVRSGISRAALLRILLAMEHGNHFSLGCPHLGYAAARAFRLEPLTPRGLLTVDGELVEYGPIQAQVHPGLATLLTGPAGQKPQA

[4] = target: Sphingosine 1-phosphate receptor 3 (Homo sapiens) (UniProt Q99500); assay: Antagonist activity at human S1P3 receptor expressed in CHOK1 cells assessed as effect on calcium mobilization; type: functional, cell-based; details: CHO-K1
Chain of Sphingosine 1-phosphate receptor 3 (Homo sapiens) (Q99500 whole entry): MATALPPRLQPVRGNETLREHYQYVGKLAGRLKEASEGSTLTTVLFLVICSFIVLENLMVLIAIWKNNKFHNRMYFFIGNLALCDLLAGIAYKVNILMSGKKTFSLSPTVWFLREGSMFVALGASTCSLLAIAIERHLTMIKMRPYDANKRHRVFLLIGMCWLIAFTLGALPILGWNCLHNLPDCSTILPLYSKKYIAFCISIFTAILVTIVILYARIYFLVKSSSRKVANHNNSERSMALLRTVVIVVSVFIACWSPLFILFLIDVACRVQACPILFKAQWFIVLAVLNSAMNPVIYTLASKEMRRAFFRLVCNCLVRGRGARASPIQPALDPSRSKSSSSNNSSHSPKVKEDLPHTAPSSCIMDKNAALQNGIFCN
Outline: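 Calcium mobilization in a FACS-isolated clonal CHO K1 line stably expressing HA-tagged human S1P3, loaded with a calcium-sensitive dye. Concentration-effect curves for the agonist were run with and without 1 μM test phosphate. There were eight points in triplicate (SEM), and three independent experiments.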

[5] = target: Sphingosine 1-phosphate receptor 3 (Homo sapiens) (UniProt Q99500); assay: Agonist activity at human S1P3 receptor expressed in CHOK1 cells; type: functional, cell-based; details: CHO-K1
Outline: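 Human S1P3 with N-terminal HA tag, stably expressed in a FACS-isolated clonal CHO K1 line. Confluent monolayers were washed and loaded with a calcium-sensitive fluorescent dye, and calcium transients were monitored on compound addition. Eight-point concentration-effect curves were run in triplicate and presented as SEM.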

Mus musculus [6] = assay: Induction of lymphopenia in C57B1/6J mouse at 1 mg/kg, po after 48 hrs; type: functional, organism-based; design: dose 1 mg/kg
Outline: (§1)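 Female C57Bl/6j mice (n=3 per group) received a single oral gavage of 1 mg/kg in 2% hydroxypropyl β-cyclodextrin on day 0. Blood was drawn from the orbital sinus under light anesthesia on the indicated days. Total lymphocytes were counted on a Hemavet 950 blood analyzer.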

Mus musculus [7] = assay: Induction of lymphopenia in C57B1/6J mouse at 1 mg/kg, po after 8 days; type: functional, organism-based; design: dose 1 mg/kg; outline: as §1

Chain of Sphingosine 1-phosphate receptor 2 (Homo sapiens) (O95136 whole entry): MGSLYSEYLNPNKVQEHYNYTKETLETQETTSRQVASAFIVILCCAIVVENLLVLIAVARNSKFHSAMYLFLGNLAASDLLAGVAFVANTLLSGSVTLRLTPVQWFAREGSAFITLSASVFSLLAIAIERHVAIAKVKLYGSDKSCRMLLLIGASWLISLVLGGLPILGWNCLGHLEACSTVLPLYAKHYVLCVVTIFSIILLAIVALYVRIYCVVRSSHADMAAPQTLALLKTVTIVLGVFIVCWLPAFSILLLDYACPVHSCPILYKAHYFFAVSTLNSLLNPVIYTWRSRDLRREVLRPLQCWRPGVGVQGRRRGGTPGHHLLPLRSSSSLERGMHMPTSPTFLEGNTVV

## CCCCCCCCc1ccc(C2CCC(N)(COP(=O)(O)O)C2)cc1 (configuration not stated)
[1]
  Activity: inactive
[2]
  Activity: Active

## CCCCCCCCc1ccc([C@H]2CC[C@@](N)(CO)C2)cc1
[3]
  Activity: inactive

## CCCCCCCCc1ccc([C@@H]2CC[C@@](N)(COP(=O)(O)O)C2)cc1
[4]
  Activity: Active
[5]
  Activity: inactive

## CCCCCCCCc1ccc([C@H]2CC[C@@](N)(COP(=O)(O)O)C2)cc1
[4]
  Activity: Active
[5]
  Activity: inactive

## CCCCCCCCc1ccc([C@@H]2CC[C@](N)(COP(=O)(O)O)C2)cc1
[4]
  Activity: inactive
[5]
  Activity: inactive

## CCCCCCCCc1ccc([C@@H]2CC[C@@](N)(CO)C2)cc1
[3]
  Activity: inactive

## CCCCCCCCc1ccc([C@H]2CC[C@](N)(COP(=O)(O)O)C2)cc1
[4]
  Activity: Active
[5]
  Activity: inactive

## CCCCCCCCc1ccc([C@H]2CC[C@](N)(CO)C2)cc1
Mus musculus [6]
  Activity: Active
[3]
  Activity: Active

## CCCCCCCCc1ccc([C@@H]2CC[C@](N)(CO)C2)cc1
Mus musculus [6]
  Activity: Active
Mus musculus [7]
  Activity: Active
[3]
  Activity: Active

— ChEMBL document CHEMBL1138321, “Asymmetric synthesis of conformationally constrained fingolimod analogues--discovery of an orally active sphingosine 1-phosphate receptor type-1 agonist and receptor type-3 antagonist” (J Med Chem, 2007)
